According to ChEMBL document CHEMBL3351752, “Discovery and in vivo evaluation of alcohol-containing benzothiazoles as potent dual-targeting bacterial DNA supercoiling inhibitors” (Bioorg Med Chem Lett, 2014):
Converted amounts (≈) assume the structure as drawn. Values belong to the compound of their own block, whether it stands above or below them.

Assays:
[1] = system: Staphylococcus aureus; test: Inhibition of Staphylococcus aureus DNA gyrase ATPase subunit GyrA2/GyrB2 after 60 mins by malachite green staining assay
[2] = Fraction unbound in mouse plasma by ultracentrifugation; assay type: ADME, cell-free
In short: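 Compound at 10 µM (1% DMSO) was equilibrated in neat plasma at 37 °C for 60 min. Duplicate aliquots were ultracentrifuged at 250,000g for 4.2 h at 37 °C. Free compound in the plasma-water supernatant was compared with uncentrifuged samples incubated alike. Uncentrifuged samples kept at 20 °C checked degradation, and diltiazem served as stability control. Analysis was by LCMS.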

[3] = system: Staphylococcus aureus; test: Antibacterial activity against Staphylococcus aureus ATCC 29213 assessed as growth inhibition; assay type: functional
[4] = system: Streptococcus pyogenes; test: Antibacterial activity against Streptococcus pyogenes 51339 assessed as growth inhibition; assay type: functional
[5] = system: Haemophilus influenzae; test: Antibacterial activity against Haemophilus influenzae 49247 assessed as growth inhibition; assay type: functional
[6] = system: Staphylococcus aureus; test: Antibacterial activity against Staphylococcus aureus ATCC 29213 assessed as growth inhibition in presence of 50% horse serum; assay type: functional
[7] = system: Streptococcus pyogenes; test: Antimicrobial activity against Streptococcus pyogenes harboring ParE A53S mutant assessed as growth inhibition; assay type: functional
[8] = system: Staphylococcus aureus; test: Antimicrobial activity against Staphylococcus aureus harboring GyrB T173N mutant assessed as growth inhibition; assay type: functional

inhibitory concentration [1]: 0.006 µg/mL
fraction unbound [2]: 0.056
MIC [3]: 0.12 µg/mL (≈ 0.238 µM)
MIC [4]: 0.12 µg/mL (≈ 0.238 µM)
MIC [5]: 2 µg/mL (≈ 3.97 µM)
MIC [6]: 0.25 µg/mL
Compound: CCNC(=O)Nc1nc2cc(-c3cnc(C(C)(C)O)nc3)cc(-c3cc(CNC4CC4)ccn3)c2s1

Compound: CCNC(=O)Nc1nc2cc(-c3cnc(C4(O)CCSCC4)nc3)cc(-c3ccccn3)c2s1
MIC [7]: 4 µg/mL (≈ 8.12 µM)
inhibitory concentration [1]: 0.005 µg/mL
MIC [3]: 0.12 µg/mL (≈ 0.244 µM)
MIC [8]: 0.25 µg/mL (≈ 0.507 µM)
MIC [4]: 0.5 µg/mL (≈ 1.01 µM)
MIC [5]: 2 µg/mL (≈ 4.06 µM)
MIC [6]: 1 µg/mL

inhibitory concentration [1]: 0.012 µg/mL
fraction unbound [2]: 0.067
MIC [3]: 0.5 µg/mL (≈ 0.966 µM)
MIC [4]: 0.5 µg/mL (≈ 0.966 µM)
MIC [5]: 4 µg/mL (≈ 7.73 µM)
MIC [6]: 0.5 µg/mL
Compound: CCNC(=O)Nc1nc2cc(-c3cnc(C(C)(C)O)nc3)cc(-c3cc(CN4CCCC4)ccn3)c2s1

Compound: CCNC(=O)Nc1nc2cc(-c3cnc([C@@H](O)[C@H](O)C(F)(F)F)nc3)cc(-c3ccccn3)c2s1 (racemic)
MIC [7]: 1 µg/mL (≈ 1.98 µM)
inhibitory concentration [1]: 0.005 µg/mL
MIC [3]: 0.06 µg/mL (≈ 0.119 µM)
MIC [8]: 0.25 µg/mL (≈ 0.496 µM)
MIC [4]: 0.12 µg/mL (≈ 0.238 µM)
MIC [5]: 0.5 µg/mL (≈ 0.991 µM)
MIC [6]: 0.25 µg/mL

Compound: CCNC(=O)Nc1nc2cc(-c3cnc(C4(O)CCOCC4O)nc3)cc(-c3ccccn3)c2s1 (racemic)
MIC [7]: 2 µg/mL (≈ 4.06 µM)
inhibitory concentration [1]: 0.009 µg/mL
MIC [3]: 0.5 µg/mL (≈ 1.02 µM)
MIC [8]: 4 µg/mL (≈ 8.12 µM)
MIC [4]: 0.12 µg/mL (≈ 0.244 µM)
MIC [5]: 2 µg/mL (≈ 4.06 µM)
MIC [6]: 0.5 µg/mL

Compound: CCCC(O)c1ncc(-c2cc(-c3ccccn3)c3sc(NC(=O)NCC)nc3c2)cn1 (racemic)
MIC [7]: 2 µg/mL (≈ 4.46 µM)
inhibitory concentration [1]: 0.007 µg/mL
MIC [3]: 0.03 µg/mL (≈ 0.0669 µM)
MIC [8]: 0.25 µg/mL (≈ 0.557 µM)
MIC [4]: 0.06 µg/mL (≈ 0.134 µM)
MIC [5]: 1 µg/mL (≈ 2.23 µM)
MIC [6]: 0.25 µg/mL

Compound: CCNC(=O)Nc1nc2cc(-c3cnc(C4(O)CCCC4)nc3)cc(-c3ccccn3)c2s1
MIC [7]: 2 µg/mL (≈ 4.34 µM)
inhibitory concentration [1]: 0.005 µg/mL
MIC [3]: 0.03 µg/mL (≈ 0.0651 µM)
MIC [8]: 0.25 µg/mL (≈ 0.543 µM)
MIC [4]: 0.12 µg/mL (≈ 0.261 µM)
MIC [5]: 1 µg/mL (≈ 2.17 µM)
MIC [6]: 0.5 µg/mL

Compound: CCNC(=O)Nc1nc2cc(-c3cnc(C4(O)COC4)nc3)cc(-c3ccccn3)c2s1
MIC [7]: 2 µg/mL (≈ 4.46 µM)
inhibitory concentration [1]: 0.006 µg/mL
MIC [3]: 0.06 µg/mL (≈ 0.134 µM)
MIC [8]: 0.5 µg/mL (≈ 1.11 µM)
MIC [4]: 0.12 µg/mL (≈ 0.268 µM)
MIC [5]: 0.5 µg/mL (≈ 1.11 µM)
MIC [6]: 0.12 µg/mL

Compound: CCNC(=O)Nc1nc2cc(-c3cnc([C@@H](O)[C@H](O)C(F)F)nc3)cc(-c3ccccn3)c2s1 (racemic)
MIC [7]: 1 µg/mL (≈ 2.06 µM)
inhibitory concentration [1]: 0.004 µg/mL
MIC [3]: 0.06 µg/mL (≈ 0.123 µM)
MIC [8]: 0.5 µg/mL (≈ 1.03 µM)
MIC [4]: 0.12 µg/mL (≈ 0.247 µM)
MIC [5]: 0.25 µg/mL (≈ 0.514 µM)
MIC [6]: 0.25 µg/mL

Compound: CCNC(=O)Nc1nc2cc(-c3cnc(C(O)C4CC4)nc3)cc(-c3ccccn3)c2s1 (racemic)
MIC [7]: 1 µg/mL (≈ 2.24 µM)
inhibitory concentration [1]: 0.008 µg/mL
MIC [3]: 0.06 µg/mL (≈ 0.134 µM)
MIC [8]: 0.25 µg/mL (≈ 0.56 µM)
MIC [4]: 0.06 µg/mL (≈ 0.134 µM)
MIC [5]: 0.5 µg/mL (≈ 1.12 µM)
MIC [6]: 0.25 µg/mL

Compound: CCNC(=O)Nc1nc2cc(-c3cnc(C(C)(O)CO)nc3)cc(-c3ccccn3)c2s1 (racemic)
MIC [7]: 2 µg/mL (≈ 4.44 µM)
inhibitory concentration [1]: 0.006 µg/mL
MIC [3]: 0.12 µg/mL (≈ 0.266 µM)
MIC [8]: 1 µg/mL (≈ 2.22 µM)
MIC [4]: 0.12 µg/mL (≈ 0.266 µM)
MIC [5]: 0.5 µg/mL (≈ 1.11 µM)
MIC [6]: 0.25 µg/mL

Compound: CCNC(=O)Nc1nc2cc(-c3cnc(C4(O)CCS(=O)(=O)CC4)nc3)cc(-c3ccccn3)c2s1
MIC [7]: 2 µg/mL (≈ 3.81 µM)
inhibitory concentration [1]: 0.006 µg/mL
MIC [3]: 0.25 µg/mL (≈ 0.477 µM)
MIC [8]: 1 µg/mL (≈ 1.91 µM)
MIC [4]: 0.25 µg/mL (≈ 0.477 µM)
MIC [5]: 1 µg/mL (≈ 1.91 µM)
MIC [6]: 0.5 µg/mL

Compound: CCNC(=O)Nc1nc2cc(-c3cnc(C(O)C(C)(C)C)nc3)cc(-c3ccccn3)c2s1 (racemic)
MIC [7]: 2 µg/mL (≈ 4.32 µM)
inhibitory concentration [1]: 0.012 µg/mL
MIC [3]: 0.12 µg/mL (≈ 0.259 µM)
MIC [8]: 0.25 µg/mL (≈ 0.54 µM)
MIC [4]: 0.12 µg/mL (≈ 0.259 µM)
MIC [6]: 2 µg/mL

Compound: CCNC(=O)Nc1nc2cc(-c3cnc(C4(O)CCNCC4)nc3)cc(-c3ccccn3)c2s1
MIC [7]: > 16 µg/mL
inhibitory concentration [1]: 0.01 µg/mL
MIC [3]: 8 µg/mL (≈ 16.8 µM)
MIC [8]: > 16 µg/mL
MIC [4]: 2 µg/mL (≈ 4.21 µM)
MIC [5]: > 16 µg/mL
MIC [6]: 4 µg/mL
